Hits are enriched below; roughly 2.9% of the tested compounds scored in any of these assays.
ZTA counter: counter-screen for EBNA-1 inhibitors: inhibitors of Epstein-Barr virus ZTA; P03206; ZTA-DNA binding, fluorescence polarization; inhibition, % at 11 µM; 320,000 tested, 0.15% active; in the data active = inhibition above about 33%
Target sequence (P03206 whole entry, looked up): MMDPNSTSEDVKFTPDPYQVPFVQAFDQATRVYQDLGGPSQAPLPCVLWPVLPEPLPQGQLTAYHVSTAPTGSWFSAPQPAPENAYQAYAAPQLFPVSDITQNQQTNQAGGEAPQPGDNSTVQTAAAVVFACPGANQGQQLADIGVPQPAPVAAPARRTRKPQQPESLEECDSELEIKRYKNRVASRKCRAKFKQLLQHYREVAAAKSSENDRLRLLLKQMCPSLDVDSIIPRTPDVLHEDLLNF
UBC13 inh: UBC13 polyubiquitin chain formation inhibitors, primary screen, biochemical, TR-FRET, uHTS | Ubiquitin-conjugating enzyme E2 N (Homo sapiens), P61088 | 330,000 tested, 0.47% active | inhibition, % at 20 µM; in the data active = inhibition above about 45%, passing the limit was not always enough
Target sequence (P61088 whole entry, looked up): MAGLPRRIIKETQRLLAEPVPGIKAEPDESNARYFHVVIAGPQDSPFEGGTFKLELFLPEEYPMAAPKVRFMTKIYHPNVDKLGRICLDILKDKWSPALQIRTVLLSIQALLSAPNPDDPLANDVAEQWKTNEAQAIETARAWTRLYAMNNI
PfG6PD inh: PfG6PD enzyme inhibitors, primary screen, biochemical, fluorescence intensity, uHTS. glucose-6-phosphate dehydrogenase-6-phosphogluconolactonase (Plasmodium falciparum 3D7). PfGluPho enzyme, NADPH resazurin-diaphorase fluorescence. inhibition, % at 20 µM. AID 504690, 2011. 350,000 tested, 0.78% active;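 active = inhibition reaching at least a set limit at 20 µM in the primary screen, cut at about 59% in these data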;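 note: 0% = DMSO wells with substrate and 100% = DMSO wells lacking glucose-6-phosphate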
EBNA-1 inhibitor: EBNA-1 DNA-binding inhibitors, primary screen, biochemical, fluorescence polarization; inhibition, % at 14.8 µM; 300,000 tested, 0.34% active; in the data active = inhibition above about 28%
Apaf1 inhib: inhibitors of human Apaf-1 apoptosome, primary screen, biochemical, DEVD-Rh110 fluorescence, uHTS. reconstituted apoptosome caspase-3 activity. inhibition, % at 20 µM. 330,000 tested, 0.71% active; active = inhibition of at least 40% at 20 µM;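 note: plate controls were DMSO wells for no effect and DEVD-CHO caspase inhibitor wells for full effect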
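Material: biochemical Apaf-1 apoptosome reconstitution. Medium: Hepes buffer, pH 7.5. Also added: cytochrome c activation, bis-DEVD rhodamine 110 substrate. Timing: 30 min compound preincubation, 50 min activation, room temperature. Measured by: rhodamine 110 fluorescence at Ex 480/Em 540 nm.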
PfM18AAP inh-1: PfM18AAP inhibitors, malaria aminopeptidase, primary screen, biochemical, QFRET, recombinant enzyme. inhibition, % at 7.35 µM. 290,000 tested, 1.2% active. AID 1822, 2009. M18 aspartyl aminopeptidase (Plasmodium falciparum 3D7). H-Glu-NHMec fluorogenic cleavage;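 active = inhibition above the campaign mean inhibition over all tested compounds plus 3 SD, cut at about 28% in these data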;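 note: 0% = plate median of test compound wells and 100% = 2 mM ZnCl2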
PfM18AAP inh-2: PfM18AAP inhibitors, malaria aminopeptidase, confirmation, biochemical, QFRET, recombinant enzyme, triplicate; shares compounds with PfM18AAP inh-1; H-Glu-NHMec fluorogenic cleavage; inhibition, % at 7.35 µM; 2,400 tested, 28% active; AID 2170, 2009;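 active = mean inhibition over replicate wells above the hit cutoff set for the earlier primary screen, cut at about 29% in these data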;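 note: 0% = median of test compound wells and 100% = 2 mM ZnCl2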
CTSL1 counter: cathepsin L1 inhibitors, retest, confirmation, counter-screen for PFM18AAP inhibitor project, biochemical, QFRET, triplicate; shares compounds with PfM18AAP inh-1; purified cathepsin L1, Z-Leu-Arg-MCA fluorescence; inhibition, % at 5.96 µM; 2,400 tested, under 10 active; AID 2178, 2009;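 active = average inhibition across replicates above the hit cutoff set in the earlier primary screen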;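 note: 0% = median of test compound wells and 100% = Z-Phe-Ala-diazomethylketone 1 µM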
Starred values were filed as active, the others as inactive; nt = not tested or not shown.

SMILES	ZTA counter	UBC13 inh	PfG6PD inh	EBNA-1 inhibitor	Apaf1 inhib	PfM18AAP inh-1	PfM18AAP inh-2	CTSL1 counter
COc1cc(CNc2ccc(CNc3ncn[nH]3)cc2)ccc1OCc1ccccc1	11	4	25	11	10	47*	-5	4
CCN(CC)C(=O)c1csc(Nc2cccc3ccccc23)n1	-1	-59	2	20	29	32*	-18	4
CC1C(=O)N(Cc2cn(CCC3OCCCO3)nn2)CCS(=O)(=O)N1Cc1ccc(-c2ccc(Cl)cc2)cc1 (stereo unspecified)	nt	nt	8	nt	nt	nt	nt	nt
CC(=O)c1ccc(N2CCN(CC(=O)NC(=O)NCc3ccccc3)CC2)cc1	-15	-2	2	nt	4	nt	nt	nt
CCC(NC(C)C)C(O)c1ccc(O)c(O)c1 (stereo unspecified)	-6	19	33	-3	-1	52*	10	-4
CN(C)c1ccc(/C=N/NC(=O)CCCO)cc1	-1	3	-2	-7	-2	2	nt	nt
NNc1nc2cc3c(cc2s1)OCCO3	-2	-5	38	-2	2	52*	9	-5
O=C(CSc1cn[nH]n1)Nc1nc2ccccc2s1	-3	10	-24	1	-285	6	nt	nt
COc1cc(OC)cc(C(=O)N[C@H](C(=O)Nc2cccc(S(=O)(=O)N3CCCC3)c2)C(C)C)c1	12	17	6	2	-9	-4	nt	nt
Cc1cc(=O)[nH]c(SCc2nnc(-c3ccccc3)o2)n1	2	0	-6	-9	2	-9	nt	nt
Cc1ccc(C)c(C(=O)NCCN(C)C)c1	9	-1	1	4	-4	-6	nt	nt
Cc1ccc(C(=O)n2cnnc2N)cc1C	3	7	17	-11	6	44*	57*	-1
O=C(CSc1ccc(Cl)cc1)Nn1cnnc1	0	3	12	-1	-6	40*	52*	-5
COc1ccc(S(=O)(=O)Nc2ccccc2OC)cc1NC(=O)CC1CC2CCC1C2 (stereo unspecified)	-1	2	13	-4	26	-3	nt	nt
COc1ccccc1N1C(=O)c2cccc3cccc(c23)C1=O	-4	-8	-5	4	6	7	nt	nt
COc1ccc(-n2ccc(-c3nn(-c4cccc(C(F)(F)F)c4)ccc3=O)n2)cc1	-2	1	25	-1	12	-2	nt	nt
C=CCn1c(SCC(=O)N(CC)C2CCS(=O)(=O)C2)nc2scc(-c3ccccc3)c2c1=O (stereo unspecified)	nt	nt	11	nt	nt	nt	nt	nt
CCn1c(SCC(=O)N/N=C/c2c[nH]c3ccccc23)nnc1-c1ccc(Cl)cc1	10	15	-7	9	8	-1	nt	nt
CCn1c2ccccc2c2cc(/C=N/n3cnnc3)ccc21	-2	13	28	-4	15	-4	nt	nt
N#Cc1c(/N=C/c2ccco2)sc2c1CCCCC2	1	5	15	9	-169	35*	-31	2
O=C(Oc1ccccc1O)c1cccc2ccccc12	-5	10	nt	8	17	61*	5	0
FC(F)(F)c1ccc(Cl)c(NC2=NCCCCC2)c1	-21	1	-3	-2	2	6	nt	nt
N#CC1=C(N)N=C(SCc2cccc3ccccc23)C(C(N)=O)C12CCCCC2 (stereo unspecified)	-3	-8	24	-1	22	-13	nt	nt
Cn1c(N/N=C/c2c[nH]c3ccccc23)nc2ccccc21	16	-4	28	5	27	54*	7	5
COc1ccc(CNC(=O)C2CCC(CNS(=O)(=O)c3cccs3)CC2)cc1 (stereo unspecified)	3	3	4	1	4	1	nt	nt
Cc1ccc(S(=O)(=O)Nc2ccc(N3CCOCC3)cc2)cc1C	-16	-6	1	-10	11	-1	nt	nt
